ChEMBL document CHEMBL1138558, “Synthesis of some new 1,2,4-triazoles, their Mannich and Schiff bases and evaluation of their antimicrobial activities” (2009)
Active and inactive are the calls of the source. The calls are words filed in the database; no cut-off is given here.

Each molecule was assayed on Yersinia pseudotuberculosis (assay: Antimicrobial activity against Yersinia pseudotuberculosis ATCC 911 at 10 mg/mL after 18 hrs by agar-well diffusion method). Details: not given.
Type: functional
Method in brief: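 Bacteria suspended in Mueller Hinton broth at about 10⁶ cfu/mL, flood-inoculated onto Mueller Hinton agar and dried. Test substance placed into 5-mm wells bored with a sterile cork-borer. Incubation 18 h at 35 °C, then the inhibition zone around each well measured.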
For `NNC(=O)CSc1nnc(-c2ccncc2)n1-c1ccccc1`, the “inhibition zone (IZ)” value was “inactive”.

Same assay, conditions: ATCC 911, 18 h, read-out: IZ
Molecule `Cc1ccc(N(C)c2nnc(CSc3nnc(-c4ccncc4)n3-c3ccccc3)s2)cc1` has a zone of inhibition at 10000 µg/mL of 16 mm. Molecule `O=C(CSc1nnc(-c2ccncc2)n1-c1ccccc1)N/N=C/c1ccccn1` has a zone of inhibition at 10000 µg/mL of 30 mm. `O=C(CSc1nnc(-c2ccncc2)n1-c1ccccc1)N/N=C/c1ccccc1O` showed a zone of inhibition at 10000 µg/mL of 30 mm. `O=C(CSc1nnc(-c2ccncc2)n1-c1ccccc1)N/N=C/c1ccc(F)cc1` was tested, and the zone of inhibition at 10000 µg/mL was 25 mm. `S=c1n(CNCCN2CCOCC2)nc(-c2ccncc2)n1-c1ccccc1` was tested, and the zone of inhibition at 10000 µg/mL was 22 mm. `COc1ccc(/C=N/NC(=O)CSc2nnc(-c3ccncc3)n2-c2ccccc2)cc1` gave a zone of inhibition at 10000 µg/mL of 30 mm. In the case of `O=C(CSc1nnc(-c2ccncc2)n1-c1ccccc1)N/N=C/c1cccnc1`, the zone of inhibition at 10000 µg/mL is reported as 7 mm. `CN1CCN(Cn2nc(-c3ccncc3)n(-c3ccccc3)c2=S)CC1` showed a zone of inhibition at 10000 µg/mL of 24 mm. Work on `CC(C)CSc1nnc(-c2ccncc2)n1-c1ccccc1` yielded a zone of inhibition at 10000 µg/mL of 30 mm.

Each molecule was assayed on Candida tropicalis (assay: Antimicrobial activity against Candida tropicalis ATCC 13803 at 10 mg/mL after 18 hrs by agar-well diffusion method). Details: not given.
Type: functional
Method in brief: (§1)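 Candida cultures were suspended in Mueller Hinton broth at about 10⁶ cfu/mL, flood-inoculated onto Sabouraud dextrose agar and dried. Test solution was loaded into 5-mm wells bored in the agar. Plates were incubated 18 h at 35 °C, and activity was scored as the inhibition zone around each well.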
`Cc1ccc(N(C)c2nnc(CSc3nnc(-c4ccncc4)n3-c3ccccc3)s2)cc1` was tested, and the “inhibition zone (IZ)” value was “inactive”. In the case of `O=C(CSc1nnc(-c2ccncc2)n1-c1ccccc1)N/N=C/c1ccccn1`, the “inhibition zone (IZ)” value is reported as “inactive”. In the case of `O=C(CSc1nnc(-c2ccncc2)n1-c1ccccc1)N/N=C/c1ccccc1O`, the “inhibition zone (IZ)” value is reported as “inactive”. In the case of `O=C(CSc1nnc(-c2ccncc2)n1-c1ccccc1)N/N=C/c1ccc(F)cc1`, the “inhibition zone (IZ)” value is reported as “inactive”. `S=c1n(CNCCN2CCOCC2)nc(-c2ccncc2)n1-c1ccccc1` was tested, and the “inhibition zone (IZ)” value was “inactive”. For `COc1ccc(/C=N/NC(=O)CSc2nnc(-c3ccncc3)n2-c2ccccc2)cc1`, the “inhibition zone (IZ)” value was “inactive”. For `O=C(CSc1nnc(-c2ccncc2)n1-c1ccccc1)N/N=C/c1cccnc1`, the “inhibition zone (IZ)” value was “inactive”. With `CN1CCN(Cn2nc(-c3ccncc3)n(-c3ccccc3)c2=S)CC1` the “inhibition zone (IZ)” value was “inactive”. In the case of `NNC(=O)CSc1nnc(-c2ccncc2)n1-c1ccccc1`, the “inhibition zone (IZ)” value is reported as “inactive”.

Same assay, conditions: ATCC 13803, 18 h, read-out: IZ
Molecule `CC(C)CSc1nnc(-c2ccncc2)n1-c1ccccc1` has a zone of inhibition at 10000 µg/mL of 8 mm.

These molecules were tested on Escherichia coli (assay: Antimicrobial activity against Escherichia coli ATCC 25922 at 10 mg/mL after 18 hrs by agar-well diffusion method). Details: not given.
Type: functional
Method in brief: (§2)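 Agar-well diffusion: each bacterium suspended in Mueller Hinton broth at about 10⁶ cfu/mL, flood-inoculated onto Mueller Hinton agar and dried. 5-mm wells were cut with a sterile cork-borer and filled with the test solution. Plates were incubated 18 h at 35 °C. The read-out was the diameter of the inhibition zone.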
For `NNC(=O)CSc1nnc(-c2ccncc2)n1-c1ccccc1`, the “inhibition zone (IZ)” value was “inactive”.

Same assay, conditions: ATCC 25922, 18 h, read-out: IZ
`Cc1ccc(N(C)c2nnc(CSc3nnc(-c4ccncc4)n3-c3ccccc3)s2)cc1` gave a zone of inhibition at 10000 µg/mL of 28 mm. `O=C(CSc1nnc(-c2ccncc2)n1-c1ccccc1)N/N=C/c1ccccn1` showed a zone of inhibition at 10000 µg/mL of 42 mm. In the case of `O=C(CSc1nnc(-c2ccncc2)n1-c1ccccc1)N/N=C/c1ccccc1O`, the zone of inhibition at 10000 µg/mL is reported as 30 mm. Work on `O=C(CSc1nnc(-c2ccncc2)n1-c1ccccc1)N/N=C/c1ccc(F)cc1` yielded a zone of inhibition at 10000 µg/mL of 30 mm. `S=c1n(CNCCN2CCOCC2)nc(-c2ccncc2)n1-c1ccccc1` showed a zone of inhibition at 10000 µg/mL of 20 mm. `COc1ccc(/C=N/NC(=O)CSc2nnc(-c3ccncc3)n2-c2ccccc2)cc1` was tested, and the zone of inhibition at 10000 µg/mL was 24 mm. With `O=C(CSc1nnc(-c2ccncc2)n1-c1ccccc1)N/N=C/c1cccnc1` the zone of inhibition at 10000 µg/mL was 8 mm. For `CN1CCN(Cn2nc(-c3ccncc3)n(-c3ccccc3)c2=S)CC1`, the zone of inhibition at 10000 µg/mL was 24 mm. Work on `CC(C)CSc1nnc(-c2ccncc2)n1-c1ccccc1` yielded a zone of inhibition at 10000 µg/mL of 25 mm.

The molecules below were run on Candida albicans (assay: Antimicrobial activity against Candida albicans ATCC 60193 at 10 mg/mL after 18 hrs by agar-well diffusion method). Details: not given.
Type: functional
Method in brief: as §1
In the case of `Cc1ccc(N(C)c2nnc(CSc3nnc(-c4ccncc4)n3-c3ccccc3)s2)cc1`, the “inhibition zone (IZ)” value is reported as “inactive”. In the case of `O=C(CSc1nnc(-c2ccncc2)n1-c1ccccc1)N/N=C/c1ccccn1`, the “inhibition zone (IZ)” value is reported as “inactive”. For `O=C(CSc1nnc(-c2ccncc2)n1-c1ccccc1)N/N=C/c1ccccc1O`, the “inhibition zone (IZ)” value was “inactive”. In the case of `O=C(CSc1nnc(-c2ccncc2)n1-c1ccccc1)N/N=C/c1ccc(F)cc1`, the “inhibition zone (IZ)” value is reported as “inactive”. With `S=c1n(CNCCN2CCOCC2)nc(-c2ccncc2)n1-c1ccccc1` the “inhibition zone (IZ)” value was “inactive”. For `COc1ccc(/C=N/NC(=O)CSc2nnc(-c3ccncc3)n2-c2ccccc2)cc1`, the “inhibition zone (IZ)” value was “inactive”. `O=C(CSc1nnc(-c2ccncc2)n1-c1ccccc1)N/N=C/c1cccnc1` was tested, and the “inhibition zone (IZ)” value was “inactive”. With `CN1CCN(Cn2nc(-c3ccncc3)n(-c3ccccc3)c2=S)CC1` the “inhibition zone (IZ)” value was “inactive”. For `NNC(=O)CSc1nnc(-c2ccncc2)n1-c1ccccc1`, the “inhibition zone (IZ)” value was “inactive”.

Same assay, conditions: ATCC 60193, 18 h, read-out: IZ
Molecule `CC(C)CSc1nnc(-c2ccncc2)n1-c1ccccc1` has a zone of inhibition at 10000 µg/mL of 8 mm.

These molecules were tested on Bacillus cereus (assay: Antimicrobial activity against Bacillus cereus 702 Roma at 10 mg/mL after 18 hrs by agar-well diffusion method). Details: not given.
Type: functional
Method in brief: as §2
For `O=C(CSc1nnc(-c2ccncc2)n1-c1ccccc1)N/N=C/c1cccnc1`, the “inhibition zone (IZ)” value was “inactive”. In the case of `NNC(=O)CSc1nnc(-c2ccncc2)n1-c1ccccc1`, the “inhibition zone (IZ)” value is reported as “inactive”.

Same assay, conditions: read-out: IZ
With `Cc1ccc(N(C)c2nnc(CSc3nnc(-c4ccncc4)n3-c3ccccc3)s2)cc1` the zone of inhibition at 10000 µg/mL was 17 mm. With `O=C(CSc1nnc(-c2ccncc2)n1-c1ccccc1)N/N=C/c1ccccn1` the zone of inhibition at 10000 µg/mL was 20 mm. `O=C(CSc1nnc(-c2ccncc2)n1-c1ccccc1)N/N=C/c1ccccc1O` was tested, and the zone of inhibition at 10000 µg/mL was 25 mm. `O=C(CSc1nnc(-c2ccncc2)n1-c1ccccc1)N/N=C/c1ccc(F)cc1` gave a zone of inhibition at 10000 µg/mL of 23 mm. Work on `S=c1n(CNCCN2CCOCC2)nc(-c2ccncc2)n1-c1ccccc1` yielded a zone of inhibition at 10000 µg/mL of 15 mm. Molecule `COc1ccc(/C=N/NC(=O)CSc2nnc(-c3ccncc3)n2-c2ccccc2)cc1` has a zone of inhibition at 10000 µg/mL of 25 mm. `CN1CCN(Cn2nc(-c3ccncc3)n(-c3ccccc3)c2=S)CC1` was tested, and the zone of inhibition at 10000 µg/mL was 23 mm. `CC(C)CSc1nnc(-c2ccncc2)n1-c1ccccc1` showed a zone of inhibition at 10000 µg/mL of 30 mm.

What follows are molecules tested on Enterococcus faecalis (assay: Antimicrobial activity against Enterococcus faecalis ATCC 29212 at 10 mg/mL after 18 hrs by agar-well diffusion method). Details: not given.
Type: functional
Method in brief: as §2
`O=C(CSc1nnc(-c2ccncc2)n1-c1ccccc1)N/N=C/c1cccnc1` was tested, and the “inhibition zone (IZ)” value was “inactive”. For `NNC(=O)CSc1nnc(-c2ccncc2)n1-c1ccccc1`, the “inhibition zone (IZ)” value was “inactive”.

Same assay, conditions: ATCC 29212, 18 h, read-out: IZ
In the case of `Cc1ccc(N(C)c2nnc(CSc3nnc(-c4ccncc4)n3-c3ccccc3)s2)cc1`, the zone of inhibition at 10000 µg/mL is reported as 7 mm. In the case of `O=C(CSc1nnc(-c2ccncc2)n1-c1ccccc1)N/N=C/c1ccccn1`, the zone of inhibition at 10000 µg/mL is reported as 20 mm. Work on `O=C(CSc1nnc(-c2ccncc2)n1-c1ccccc1)N/N=C/c1ccccc1O` yielded a zone of inhibition at 10000 µg/mL of 30 mm. Work on `O=C(CSc1nnc(-c2ccncc2)n1-c1ccccc1)N/N=C/c1ccc(F)cc1` yielded a zone of inhibition at 10000 µg/mL of 30 mm. `S=c1n(CNCCN2CCOCC2)nc(-c2ccncc2)n1-c1ccccc1` gave a zone of inhibition at 10000 µg/mL of 16 mm. In the case of `COc1ccc(/C=N/NC(=O)CSc2nnc(-c3ccncc3)n2-c2ccccc2)cc1`, the zone of inhibition at 10000 µg/mL is reported as 28 mm. With `CN1CCN(Cn2nc(-c3ccncc3)n(-c3ccccc3)c2=S)CC1` the zone of inhibition at 10000 µg/mL was 28 mm. For `CC(C)CSc1nnc(-c2ccncc2)n1-c1ccccc1`, the zone of inhibition at 10000 µg/mL was 30 mm.

What follows are molecules tested on Staphylococcus aureus (assay: Antimicrobial activity against Staphylococcus aureus ATCC 25923 at 10 mg/mL after 18 hrs by agar-well diffusion method). Details: not given.
Type: functional
Method in brief: as §2
`O=C(CSc1nnc(-c2ccncc2)n1-c1ccccc1)N/N=C/c1cccnc1` was tested, and the “inhibition zone (IZ)” value was “inactive”. For `NNC(=O)CSc1nnc(-c2ccncc2)n1-c1ccccc1`, the “inhibition zone (IZ)” value was “inactive”.

Same assay, conditions: ATCC 25923, 18 h, read-out: IZ
Work on `Cc1ccc(N(C)c2nnc(CSc3nnc(-c4ccncc4)n3-c3ccccc3)s2)cc1` yielded a zone of inhibition at 10000 µg/mL of 22 mm. `O=C(CSc1nnc(-c2ccncc2)n1-c1ccccc1)N/N=C/c1ccccn1` was tested, and the zone of inhibition at 10000 µg/mL was 24 mm. In the case of `O=C(CSc1nnc(-c2ccncc2)n1-c1ccccc1)N/N=C/c1ccccc1O`, the zone of inhibition at 10000 µg/mL is reported as 25 mm. Molecule `O=C(CSc1nnc(-c2ccncc2)n1-c1ccccc1)N/N=C/c1ccc(F)cc1` has a zone of inhibition at 10000 µg/mL of 30 mm. `S=c1n(CNCCN2CCOCC2)nc(-c2ccncc2)n1-c1ccccc1` gave a zone of inhibition at 10000 µg/mL of 21 mm. Molecule `COc1ccc(/C=N/NC(=O)CSc2nnc(-c3ccncc3)n2-c2ccccc2)cc1` has a zone of inhibition at 10000 µg/mL of 28 mm. For `CN1CCN(Cn2nc(-c3ccncc3)n(-c3ccccc3)c2=S)CC1`, the zone of inhibition at 10000 µg/mL was 24 mm. Molecule `CC(C)CSc1nnc(-c2ccncc2)n1-c1ccccc1` has a zone of inhibition at 10000 µg/mL of 25 mm.

What follows are molecules tested on Pseudomonas aeruginosa (assay: Antimicrobial activity against Pseudomonas aeruginosa ATCC 27853 at 10 mg/mL after 18 hrs by agar-well diffusion method). Details: not given.
Type: functional
Method in brief: as §2
With `O=C(CSc1nnc(-c2ccncc2)n1-c1ccccc1)N/N=C/c1cccnc1` the “inhibition zone (IZ)” value was “inactive”. With `NNC(=O)CSc1nnc(-c2ccncc2)n1-c1ccccc1` the “inhibition zone (IZ)” value was “inactive”.

Same assay, conditions: ATCC 27853, 18 h, read-out: IZ
`Cc1ccc(N(C)c2nnc(CSc3nnc(-c4ccncc4)n3-c3ccccc3)s2)cc1` showed a zone of inhibition at 10000 µg/mL of 15 mm. With `O=C(CSc1nnc(-c2ccncc2)n1-c1ccccc1)N/N=C/c1ccccn1` the zone of inhibition at 10000 µg/mL was 40 mm. With `O=C(CSc1nnc(-c2ccncc2)n1-c1ccccc1)N/N=C/c1ccccc1O` the zone of inhibition at 10000 µg/mL was 30 mm. `O=C(CSc1nnc(-c2ccncc2)n1-c1ccccc1)N/N=C/c1ccc(F)cc1` showed a zone of inhibition at 10000 µg/mL of 38 mm. Molecule `S=c1n(CNCCN2CCOCC2)nc(-c2ccncc2)n1-c1ccccc1` has a zone of inhibition at 10000 µg/mL of 14 mm. `COc1ccc(/C=N/NC(=O)CSc2nnc(-c3ccncc3)n2-c2ccccc2)cc1` was tested, and the zone of inhibition at 10000 µg/mL was 30 mm. Work on `CN1CCN(Cn2nc(-c3ccncc3)n(-c3ccccc3)c2=S)CC1` yielded a zone of inhibition at 10000 µg/mL of 30 mm. For `CC(C)CSc1nnc(-c2ccncc2)n1-c1ccccc1`, the zone of inhibition at 10000 µg/mL was 30 mm.
